Experimental data published in ChEMBL document CHEMBL1135836, “Cyclodextrin-derived host molecules as reversal agents for the neuromuscular blocker rocuronium bromide: synthesis and structure-activity relationships” (J Med Chem, 2002).

What was measured:
Type in all cases: functional
[1] = tested on: Cavia porcellus; assay: In vivo reversal activity versus ~90% block by rocuronium in guinea pig
How it was run: (§1)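 Male Dunkin-Hartley guinea pigs (600-900 g), anaesthetized ip with pentobarbitone 10 mg/kg plus urethane 1000 mg/kg, tracheotomized and ventilated. Continuous iv rocuronium infusion (~10 nmol kg-1 min-1) was raised to a steady 85-90% block. Increasing iv doses of agent were given cumulatively. ED50 = 50% recovery versus preblock twitch, by regression. Mean ± SEM of at least two experiments, or one.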

[2] = tested on: Cavia porcellus; assay: In vivo reversal activity versus ~90% block by rocuronium in guinea pig, expressed as % of maximum reversal at 0.5 umol/kg conc.; how it was run: as §1
[3] = organism: Mus musculus; assay: In vitro reversal activity versus ~90% block by rocuronium in isolated mouse hemidiaphragm, expressed as % of maximum reversal at 3.6 uM conc.
[4] = organism: Mus musculus; assay: In vitro reversal activity versus ~90% block by rocuronium in isolated mouse hemidiaphragm, expressed as effective conc.
[5] = tested on: Cavia porcellus; assay: In vivo reversal activity versus ~90% block by rocuronium in guinea pig, expressed as % of maximum reversal at 16 umol/kg conc.
How it was run: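 Male Dunkin-Hartley guinea pigs (600-900 g) anaesthetized ip with pentobarbitone 10 mg/kg plus urethane 1000 mg/kg, tracheotomized and artificially ventilated. Continuous iv rocuronium bromide infusion (~10 nmol kg-1 min-1) raised until steady-state twitch block of 85-90%. Increasing single iv doses of reversal agent given by a separate catheter. Max reversal is peak twitch recovery versus preblock height at highest dose tested; means ± SEM, n ≥ 2 or single experiment.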

[6] = organism: Mus musculus; assay: In vitro reversal activity versus ~90% block by rocuronium in isolated mouse hemidiaphragm, expressed as % of maximum reversal at 18 uM conc.
[7] = organism: Mus musculus; assay: In vitro reversal activity versus ~90% block by rocuronium in isolated mouse hemidiaphragm, expressed as % of maximum reversal at 5.4 uM conc.
[8] = tested on: Cavia porcellus; assay: In vivo reversal activity versus ~90% block by rocuronium in guinea pig, expressed as % of maximum reversal at 0.3 umol/kg conc.; how it was run: as §1

EC50 [4] [µM] | Compound | ED50 [1] [µmol/kg] | Max reversal [2] [%] | Max reversal [3] [%] | Max reversal [5] [%] | Max reversal [6] [%] | Max reversal [7] [%] | Max reversal [8] [%]
3.6 | O=S(=O)([O-])CCSCC1O[C@@H]2O[C@@H]3C(CSCCS(=O)(=O)[O-])O[C@H](O[C@@H]4C(CSCCS(=O)(=O)[O-])O[C@H](O[C@@H]5C(CSCCS(=O)(=O)[O-])O[C@H](O[C@@H]6C(CSCCS(=O)(=O)[O-])O[C@H](O[C@@H]7C(CSCCS(=O)(=O)[O-])O[C@H](O[C@@H]8C(CSCCS(=O)(=O)[O-])O[C@H](O[C@@H]9C(CSCCS(=O)(=O)[O-])O[C@H](O[C@H]1C(O)C2O)C(O)C9O)C(O)C8O)C(O)C7O)C(O)C6O)C(O)C5O)C(O)C4O)C(O)C3O.[Na+].[Na+].[Na+].[Na+].[Na+].[Na+].[Na+].[Na+] (stereo partly drawn) | 0.05 | 92.8 | 95.6 |  |  |  | 
60.8 | O=C([O-])CSCC1O[C@@H]2O[C@@H]3C(CO)O[C@H](O[C@@H]4C(CO)O[C@H](O[C@@H]5C(CO)O[C@H](O[C@@H]6C(CO)O[C@H](O[C@@H]7C(CO)O[C@H](O[C@@H]8C(CO)O[C@H](O[C@@H]9C(CO)O[C@H](O[C@H]1C(O)C2O)C(O)C9O)C(O)C8O)C(O)C7O)C(O)C6O)C(O)C5O)C(O)C4O)C(O)C3O.[Na+] (stereo partly drawn) | 5.79 |  |  | 96.5 | 28.9 |  | 
1.2 | O=C([O-])CSCC1O[C@@H]2O[C@@H]3C(CSCC(=O)[O-])O[C@H](O[C@@H]4C(CSCC(=O)[O-])O[C@H](O[C@@H]5C(CSCC(=O)[O-])O[C@H](O[C@@H]6C(CSCC(=O)[O-])O[C@H](O[C@@H]7C(CSCC(=O)[O-])O[C@H](O[C@@H]8C(CSCC(=O)[O-])O[C@H](O[C@@H]9C(CSCC(=O)[O-])O[C@H](O[C@H]1C(O)C2O)C(O)C9O)C(O)C8O)C(O)C7O)C(O)C6O)C(O)C5O)C(O)C4O)C(O)C3O.[Na+].[Na+].[Na+].[Na+].[Na+].[Na+].[Na+].[Na+] (stereo partly drawn) | 0.1 | 103.3 | 93.8 |  |  |  | 
> 18 | O=C([O-])Cc1cccc(SCC2O[C@@H]3O[C@@H]4C(CO)O[C@H](O[C@@H]5C(CO)O[C@H](O[C@@H]6C(CO)O[C@H](O[C@@H]7C(CO)O[C@H](O[C@@H]8C(CO)O[C@H](O[C@@H]9C(CO)O[C@H](O[C@@H]%10C(CO)O[C@H](O[C@H]2C(O)C3O)C(O)C%10O)C(O)C9O)C(O)C8O)C(O)C7O)C(O)C6O)C(O)C5O)C(O)C4O)c1.[Na+] (stereo partly drawn) | 1.67 |  |  | 92.8 | 30.4 |  | 
14.8 | O=C([O-])CCc1cccc(SCC2O[C@@H]3O[C@@H]4C(CSc5cccc(CCC(=O)[O-])c5)O[C@H](O[C@@H]5C(CSc6cccc(CCC(=O)[O-])c6)O[C@H](O[C@@H]6C(CSc7cccc(CCC(=O)[O-])c7)O[C@H](O[C@@H]7C(CSc8cccc(CCC(=O)[O-])c8)O[C@H](O[C@@H]8C(CSc9cccc(CCC(=O)[O-])c9)O[C@H](O[C@@H]9C(CSc%10cccc(CCC(=O)[O-])c%10)O[C@H](O[C@@H]%10C(CSc%11cccc(CCC(=O)[O-])c%11)O[C@H](O[C@H]2C(O)C3O)C(O)C%10O)C(O)C9O)C(O)C8O)C(O)C7O)C(O)C6O)C(O)C5O)C(O)C4O)c1.[Na+].[Na+].[Na+].[Na+].[Na+].[Na+].[Na+].[Na+] (stereo partly drawn) | 22.8 |  |  | 35.3 | 65.2 |  | 
0.1 | O=C([O-])c1ccccc1C(=O)NCCSCC1O[C@@H]2O[C@@H]3C(CSCCNC(=O)c4ccccc4C(=O)[O-])O[C@H](O[C@@H]4C(CSCCNC(=O)c5ccccc5C(=O)[O-])O[C@H](O[C@@H]5C(CSCCNC(=O)c6ccccc6C(=O)[O-])O[C@H](O[C@@H]6C(CSCCNC(=O)c7ccccc7C(=O)[O-])O[C@H](O[C@@H]7C(CSCCNC(=O)c8ccccc8C(=O)[O-])O[C@H](O[C@@H]8C(CSCCNC(=O)c9ccccc9C(=O)[O-])O[C@H](O[C@@H]9C(CSCCNC(=O)c%10ccccc%10C(=O)[O-])O[C@H](O[C@H]1C(O)C2O)C(O)C9O)C(O)C8O)C(O)C7O)C(O)C6O)C(O)C5O)C(O)C4O)C(O)C3O.[Na+].[Na+].[Na+].[Na+].[Na+].[Na+].[Na+].[Na+] (stereo partly drawn) | 0.09 | 94.5 |  |  |  | 88.3 | 
> 18 | O=C([O-])c1cccc(SCC2O[C@@H]3O[C@@H]4C(CO)O[C@H](O[C@@H]5C(CO)O[C@H](O[C@@H]6C(CO)O[C@H](O[C@@H]7C(CO)O[C@H](O[C@@H]8C(CO)O[C@H](O[C@@H]9C(CO)O[C@H](O[C@@H]%10C(CO)O[C@H](O[C@H]2C(O)C3O)C(O)C%10O)C(O)C9O)C(O)C8O)C(O)C7O)C(O)C6O)C(O)C5O)C(O)C4O)c1.[Na+] (stereo partly drawn) | 2.41 |  |  | 102.7 | 36.1 |  | 
1.4 | O=C([O-])CCCSCC1O[C@@H]2O[C@@H]3C(CSCCCC(=O)[O-])O[C@H](O[C@@H]4C(CSCCCC(=O)[O-])O[C@H](O[C@@H]5C(CSCCCC(=O)[O-])O[C@H](O[C@@H]6C(CSCCCC(=O)[O-])O[C@H](O[C@@H]7C(CSCCCC(=O)[O-])O[C@H](O[C@@H]8C(CSCCCC(=O)[O-])O[C@H](O[C@@H]9C(CSCCCC(=O)[O-])O[C@H](O[C@H]1C(O)C2O)C(O)C9O)C(O)C8O)C(O)C7O)C(O)C6O)C(O)C5O)C(O)C4O)C(O)C3O.[Na+].[Na+].[Na+].[Na+].[Na+].[Na+].[Na+].[Na+] (stereo partly drawn) | 0.06 |  | 98.5 |  |  |  | 93.4
> 18 | O=C([O-])CCCSCC1O[C@@H]2O[C@@H]3C(CO)O[C@H](O[C@@H]4C(CO)O[C@H](O[C@@H]5C(CO)O[C@H](O[C@@H]6C(CO)O[C@H](O[C@@H]7C(CO)O[C@H](O[C@@H]8C(CO)O[C@H](O[C@@H]9C(CO)O[C@H](O[C@H]1C(O)C2O)C(O)C9O)C(O)C8O)C(O)C7O)C(O)C6O)C(O)C5O)C(O)C4O)C(O)C3O.[Na+] (stereo partly drawn) |  |  |  |  | 14.4 |  | 
> 18 | O=C([O-])CCCSCC1O[C@@H]2O[C@@H]3C(CSCCCC(=O)[O-])O[C@H](O[C@@H]4C(CSCCCC(=O)[O-])O[C@H](O[C@@H]5C(CSCCCC(=O)[O-])O[C@H](O[C@@H]6C(CSCCCC(=O)[O-])O[C@H](O[C@@H]7C(CSCCCC(=O)[O-])O[C@H](O[C@H]1C(O)C2O)C(O)C7O)C(O)C6O)C(O)C5O)C(O)C4O)C(O)C3O.[Na+].[Na+].[Na+].[Na+].[Na+].[Na+] (stereo partly drawn) | > 16 |  |  | 3.4 | 5.3 |  | 
